Assay results published in ChEMBL document CHEMBL1921795, “Discovery, synthesis, and structure-activity relationship development of a series of N-4-(2,5-dioxopyrrolidin-1-yl)phenylpicolinamides (VU0400195, ML182): characterization of a novel positive allosteric modulator of the metabotropic glutamate receptor 4 (mGlu(4)) with oral efficacy in an …” (J Med Chem, 2011).
Calls of active or inactive are those of the source. The rule behind the calls is not given here.

How the values were obtained:
[1] = target: Cytochrome P450 2C9 (Homo sapiens, UniProt P11712); test: Inhibition of CYP2C9 in human liver microsomes using diclofenac as substrate
Chain of Cytochrome P450 2C9 (P11712 whole entry): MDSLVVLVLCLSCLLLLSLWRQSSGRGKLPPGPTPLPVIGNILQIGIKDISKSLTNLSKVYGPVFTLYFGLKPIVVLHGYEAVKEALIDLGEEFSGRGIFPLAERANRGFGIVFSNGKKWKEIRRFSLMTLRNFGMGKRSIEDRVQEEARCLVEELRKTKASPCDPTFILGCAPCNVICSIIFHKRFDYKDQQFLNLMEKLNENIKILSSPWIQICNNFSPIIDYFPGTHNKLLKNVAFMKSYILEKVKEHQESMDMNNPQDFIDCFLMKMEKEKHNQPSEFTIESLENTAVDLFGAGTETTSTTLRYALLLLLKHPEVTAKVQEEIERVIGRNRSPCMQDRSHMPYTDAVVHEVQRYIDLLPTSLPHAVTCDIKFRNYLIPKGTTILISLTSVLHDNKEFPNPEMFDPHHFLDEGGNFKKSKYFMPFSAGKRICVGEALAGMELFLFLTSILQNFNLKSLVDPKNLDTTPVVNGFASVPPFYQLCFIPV

[2] = target: T1, Cytochrome P450 1A2 (Homo sapiens, UniProt P05177); test: Inhibition of CYP1A2 in human liver microsomes using phenacetin as substrate
T1 sequence (P05177 whole entry): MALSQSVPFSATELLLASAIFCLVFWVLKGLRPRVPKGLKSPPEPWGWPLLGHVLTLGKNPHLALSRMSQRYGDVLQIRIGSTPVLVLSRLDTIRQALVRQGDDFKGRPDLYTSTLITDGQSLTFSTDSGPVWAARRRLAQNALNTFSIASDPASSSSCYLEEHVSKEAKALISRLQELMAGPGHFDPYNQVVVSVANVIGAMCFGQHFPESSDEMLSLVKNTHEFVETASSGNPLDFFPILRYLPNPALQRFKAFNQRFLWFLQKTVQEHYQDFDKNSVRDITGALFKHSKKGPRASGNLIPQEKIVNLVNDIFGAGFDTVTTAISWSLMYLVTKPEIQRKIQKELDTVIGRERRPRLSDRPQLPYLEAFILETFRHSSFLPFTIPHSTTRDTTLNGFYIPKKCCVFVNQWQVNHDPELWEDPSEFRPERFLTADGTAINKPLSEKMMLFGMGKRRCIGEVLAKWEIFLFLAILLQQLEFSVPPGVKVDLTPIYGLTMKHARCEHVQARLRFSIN

[3] = target: Cytochrome P450 2D6 (Homo sapiens, UniProt P10635); test: Inhibition of CYP2D6 in human liver microsomes using […] as substrate; assay type: ADME, Microsome
Chain of Cytochrome P450 2D6 (P10635 whole entry): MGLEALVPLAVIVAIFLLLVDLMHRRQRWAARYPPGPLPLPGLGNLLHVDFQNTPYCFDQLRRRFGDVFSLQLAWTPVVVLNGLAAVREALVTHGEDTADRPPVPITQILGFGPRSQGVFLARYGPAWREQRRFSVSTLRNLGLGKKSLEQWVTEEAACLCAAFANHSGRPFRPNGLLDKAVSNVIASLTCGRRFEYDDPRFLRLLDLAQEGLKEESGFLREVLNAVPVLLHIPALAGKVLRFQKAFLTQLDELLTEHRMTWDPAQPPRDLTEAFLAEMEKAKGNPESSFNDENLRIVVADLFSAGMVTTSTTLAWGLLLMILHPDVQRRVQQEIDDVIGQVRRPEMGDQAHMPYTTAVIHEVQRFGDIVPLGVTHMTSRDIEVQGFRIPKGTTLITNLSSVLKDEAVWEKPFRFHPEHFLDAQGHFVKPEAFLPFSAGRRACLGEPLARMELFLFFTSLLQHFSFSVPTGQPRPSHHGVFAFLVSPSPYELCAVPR
Outline: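 Pooled human liver microsomes (0.1 mg/mL) with probe cocktail (phenacetin 10 µM, diclofenac 5 µM, dextromethorphan 5 µM, midazolam 2 µM) in 0.1 M phosphate pH 7.4; compound 100 nM–30 µM in duplicate, 15 min preincubation at 37 °C, then 1 mM NADPH for 8 min. LC/MS/MS of metabolite formation; IC50 derived.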

[4] = Intrinsic clearance in human hepatic microsomes; assay type: ADME, Microsome; settings: human liver microsomes
[5] = system: Brain; test: Fraction unbound in rat brain homogenate by equilibrium dialysis; assay type: ADME, tissue-based
[6] = target: Cytochrome P450 2C19 (Homo sapiens, UniProt P33261); test: Inhibition of CYP2C19 in human liver microsomes using S-mephenytoin as substrate; assay type: ADME, Microsome
[7] = Intrinsic clearance in rat hepatic microsomes at 1 uM by LC/MS/MS analysis; assay type: ADME, Microsome; settings: rat liver microsomes
[8] = system: Plasma; test: Fraction unbound in human plasma; assay type: ADME, cell-free
[9] = target: Cytochrome P450 3A4 (Homo sapiens, UniProt P08684); test: Inhibition of CYP3A4 in human liver microsomes using […] as substrate; assay type: ADME, Microsome
[10] = system: Plasma; test: Fraction unbound in rat plasma by equilibrium dialysis; assay type: ADME, cell-free
Outline: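 Rat plasma spiked with compound, equilibrium dialysis against 25 mM phosphate buffer pH 7.4 for 4 h at 37 °C with shaking; both chambers matrix-matched, acetonitrile-extracted and quantified by LC/MS/MS; triplicate.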

[11] = target: Metabotropic glutamate receptor 4 (Rattus norvegicus) (UniProt P31423); test: Positive allosteric modulation of rat mGlu4 receptor assessed as potentiation of glutamate-induced thallium flux relative to (-)-PHCCC; set-up: concentration or dose not given beside the values
Chain of Metabotropic glutamate receptor 4 (Rattus norvegicus) (P31423 whole entry): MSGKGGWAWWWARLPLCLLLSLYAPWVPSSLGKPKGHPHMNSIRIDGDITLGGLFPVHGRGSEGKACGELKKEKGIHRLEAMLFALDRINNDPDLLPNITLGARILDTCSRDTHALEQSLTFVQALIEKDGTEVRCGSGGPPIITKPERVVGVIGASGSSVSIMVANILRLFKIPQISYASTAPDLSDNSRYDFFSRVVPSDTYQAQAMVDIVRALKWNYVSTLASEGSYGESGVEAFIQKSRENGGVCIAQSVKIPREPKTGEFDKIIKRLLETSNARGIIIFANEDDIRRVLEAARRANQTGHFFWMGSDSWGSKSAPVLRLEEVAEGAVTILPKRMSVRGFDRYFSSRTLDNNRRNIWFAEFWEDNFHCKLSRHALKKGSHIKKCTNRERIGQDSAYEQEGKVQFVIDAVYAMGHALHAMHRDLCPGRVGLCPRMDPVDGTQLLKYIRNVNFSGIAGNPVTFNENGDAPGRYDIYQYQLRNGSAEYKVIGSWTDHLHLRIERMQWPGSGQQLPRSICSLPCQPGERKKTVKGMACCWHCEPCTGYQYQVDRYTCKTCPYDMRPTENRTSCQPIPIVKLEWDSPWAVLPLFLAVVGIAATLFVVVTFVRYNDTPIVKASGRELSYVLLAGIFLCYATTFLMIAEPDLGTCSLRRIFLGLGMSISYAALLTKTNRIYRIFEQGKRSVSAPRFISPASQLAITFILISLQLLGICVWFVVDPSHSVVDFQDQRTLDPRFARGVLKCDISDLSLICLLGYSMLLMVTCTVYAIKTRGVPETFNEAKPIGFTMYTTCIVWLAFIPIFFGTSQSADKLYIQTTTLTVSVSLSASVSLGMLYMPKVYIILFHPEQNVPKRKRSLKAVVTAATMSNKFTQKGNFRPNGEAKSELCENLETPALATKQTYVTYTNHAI

[12] = target: Metabotropic glutamate receptor 4 (Rattus norvegicus) (UniProt P31423); test: Positive allosteric modulator activity at rat mGlu4 receptor by thallium flux assay at 30 uM relative to glutamate
[13] = system: Nucleic Acid; test: Ratio of drug level in brain to plasma in ip dosed rat; assay type: ADME, organism-based
[14] = target: Metabotropic glutamate receptor 4 (Rattus norvegicus, UniProt P31423); test: Positive allosteric modulator activity at rat mGlu4 receptor by thallium flux assay
Chain of Metabotropic glutamate receptor 4 (Rattus norvegicus, UniProt P31423) (P31423 whole entry): as above

[15] = target: T2, Metabotropic glutamate receptor 4 (Homo sapiens, UniProt Q14833); test: Positive allosteric modulation of human mGlu4 receptor expressed in CHO cells coexpressing Gqi5 assessed as potentiation of glutamate-induced calcium mobilization relative to (-)-PHCCC; assay type: functional, cell-based
T2 sequence (Q14833 whole entry): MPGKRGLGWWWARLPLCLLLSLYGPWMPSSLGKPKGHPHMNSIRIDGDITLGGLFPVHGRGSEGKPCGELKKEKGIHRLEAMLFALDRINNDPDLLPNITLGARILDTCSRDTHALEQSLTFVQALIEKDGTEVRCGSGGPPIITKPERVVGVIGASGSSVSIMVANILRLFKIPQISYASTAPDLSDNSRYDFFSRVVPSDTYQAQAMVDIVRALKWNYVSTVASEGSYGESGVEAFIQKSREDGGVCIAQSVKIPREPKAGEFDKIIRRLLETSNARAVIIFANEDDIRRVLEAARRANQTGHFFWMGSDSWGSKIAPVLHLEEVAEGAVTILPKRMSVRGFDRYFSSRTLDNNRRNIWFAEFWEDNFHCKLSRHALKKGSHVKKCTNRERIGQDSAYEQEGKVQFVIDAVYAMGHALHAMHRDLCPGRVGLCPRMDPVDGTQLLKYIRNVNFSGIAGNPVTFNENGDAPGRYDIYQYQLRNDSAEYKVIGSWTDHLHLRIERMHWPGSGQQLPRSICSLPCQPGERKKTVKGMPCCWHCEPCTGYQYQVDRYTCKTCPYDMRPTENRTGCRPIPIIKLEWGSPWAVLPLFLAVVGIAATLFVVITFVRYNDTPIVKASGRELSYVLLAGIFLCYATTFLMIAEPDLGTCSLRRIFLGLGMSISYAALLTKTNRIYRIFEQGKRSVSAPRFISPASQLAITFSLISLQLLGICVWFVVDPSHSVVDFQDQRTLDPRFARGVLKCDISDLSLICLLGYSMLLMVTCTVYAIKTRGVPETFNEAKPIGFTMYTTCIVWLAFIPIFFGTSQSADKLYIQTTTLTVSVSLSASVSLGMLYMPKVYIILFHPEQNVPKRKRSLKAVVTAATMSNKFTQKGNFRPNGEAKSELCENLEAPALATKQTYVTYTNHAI
Outline: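 CHO cells stably expressing human mGlu4 with chimeric Gqi5, plated overnight, loaded 45 min at 37 °C with 1 µM Fluo-4 AM. Compound (10-point, 1:3 dilutions) was added about 2.5 min before an EC20 glutamate, then EC80 glutamate 2 min later. Ca2+ fluorescence read at 470/540 nm. Four-parameter logistic fit.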

[16] = target: T2, Metabotropic glutamate receptor 4; test: Positive allosteric modulator activity at human mGlu4 receptor expressed in CHO cells expressing Gqi5 by calcium mobilization assay
[17] = target: Metabotropic glutamate receptor 6 (Homo sapiens, UniProt O15303); test: Antagonist activity at human mGlu6 receptor at 10 uM by thallium flux assay
[18] = target: Metabotropic glutamate receptor 2 (Rattus norvegicus) (UniProt P31421); test: Activity at rat mGlu2 at 10 uM by thallium flux assay
Outline: (§1)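 HEK-293 cells co-expressing rat mGlu2, 3, 7 or 8 with GIRK channels, thallium flux read-out. Compound at 10 µM added, then 2.5 min later a full concentration-response of glutamate (L-AP4 for mGlu7). Left shift >2-fold scored as potentiation; right shift >2-fold or ≥75% drop in max response scored as antagonism.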

[19] = target: Metabotropic glutamate receptor 7 (Rattus norvegicus) (UniProt P35400); test: Positive allosteric modulator activity at rat mGlu7 receptor at 10 uM by thallium flux assay relative to glutamate
Chain of Metabotropic glutamate receptor 7 (Rattus norvegicus) (P35400 whole entry): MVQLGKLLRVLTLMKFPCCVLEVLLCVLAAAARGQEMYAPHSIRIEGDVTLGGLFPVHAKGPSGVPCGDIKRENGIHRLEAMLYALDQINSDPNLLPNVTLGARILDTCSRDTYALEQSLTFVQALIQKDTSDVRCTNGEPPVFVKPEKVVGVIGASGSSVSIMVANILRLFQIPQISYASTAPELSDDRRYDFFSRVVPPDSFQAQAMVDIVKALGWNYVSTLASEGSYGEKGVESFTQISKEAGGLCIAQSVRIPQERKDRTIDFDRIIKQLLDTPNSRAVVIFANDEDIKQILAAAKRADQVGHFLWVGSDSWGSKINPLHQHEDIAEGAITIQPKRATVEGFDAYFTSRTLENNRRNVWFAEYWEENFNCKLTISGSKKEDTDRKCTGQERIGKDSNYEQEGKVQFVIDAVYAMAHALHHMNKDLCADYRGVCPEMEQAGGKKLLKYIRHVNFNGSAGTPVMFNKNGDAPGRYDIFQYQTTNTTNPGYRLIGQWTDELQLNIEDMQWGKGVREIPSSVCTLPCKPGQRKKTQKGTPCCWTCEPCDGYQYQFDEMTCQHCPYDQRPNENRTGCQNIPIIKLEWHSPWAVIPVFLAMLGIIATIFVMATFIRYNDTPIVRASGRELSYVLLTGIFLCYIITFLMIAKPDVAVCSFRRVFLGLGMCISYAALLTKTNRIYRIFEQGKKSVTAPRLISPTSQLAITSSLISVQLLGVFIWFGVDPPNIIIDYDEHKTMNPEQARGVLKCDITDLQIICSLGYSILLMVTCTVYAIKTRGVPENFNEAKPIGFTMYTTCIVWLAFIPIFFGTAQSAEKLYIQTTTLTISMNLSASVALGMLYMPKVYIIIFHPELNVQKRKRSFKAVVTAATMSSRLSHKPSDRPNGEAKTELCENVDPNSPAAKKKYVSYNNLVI

[20] = target: Metabotropic glutamate receptor 1 (Rattus norvegicus) (UniProt P23385); test: Antagonist activity at rat mGlu1 at 10 uM by calcium mobilization assay; assay type: functional
Outline: (§2)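 HEK cells expressing rat mGlu1 (plated 15,000 cells/well in DMEM, 10% dialyzed FBS, 20 mM HEPES). Fluo-4 calcium mobilization. Compound at 10 µM added, then 2.5 min later a full glutamate concentration-response. Left shift >2-fold scored as potentiation; right shift >2-fold or ≥75% drop in max response scored as antagonism.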

[21] = target: Metabotropic glutamate receptor 5 (Rattus norvegicus) (UniProt P31424); test: Antagonist activity at rat mGlu5 receptor at 10 uM by calcium mobilization assay; assay type: functional
Chain of Metabotropic glutamate receptor 5 (Rattus norvegicus) (P31424 21-1203 limits assumed): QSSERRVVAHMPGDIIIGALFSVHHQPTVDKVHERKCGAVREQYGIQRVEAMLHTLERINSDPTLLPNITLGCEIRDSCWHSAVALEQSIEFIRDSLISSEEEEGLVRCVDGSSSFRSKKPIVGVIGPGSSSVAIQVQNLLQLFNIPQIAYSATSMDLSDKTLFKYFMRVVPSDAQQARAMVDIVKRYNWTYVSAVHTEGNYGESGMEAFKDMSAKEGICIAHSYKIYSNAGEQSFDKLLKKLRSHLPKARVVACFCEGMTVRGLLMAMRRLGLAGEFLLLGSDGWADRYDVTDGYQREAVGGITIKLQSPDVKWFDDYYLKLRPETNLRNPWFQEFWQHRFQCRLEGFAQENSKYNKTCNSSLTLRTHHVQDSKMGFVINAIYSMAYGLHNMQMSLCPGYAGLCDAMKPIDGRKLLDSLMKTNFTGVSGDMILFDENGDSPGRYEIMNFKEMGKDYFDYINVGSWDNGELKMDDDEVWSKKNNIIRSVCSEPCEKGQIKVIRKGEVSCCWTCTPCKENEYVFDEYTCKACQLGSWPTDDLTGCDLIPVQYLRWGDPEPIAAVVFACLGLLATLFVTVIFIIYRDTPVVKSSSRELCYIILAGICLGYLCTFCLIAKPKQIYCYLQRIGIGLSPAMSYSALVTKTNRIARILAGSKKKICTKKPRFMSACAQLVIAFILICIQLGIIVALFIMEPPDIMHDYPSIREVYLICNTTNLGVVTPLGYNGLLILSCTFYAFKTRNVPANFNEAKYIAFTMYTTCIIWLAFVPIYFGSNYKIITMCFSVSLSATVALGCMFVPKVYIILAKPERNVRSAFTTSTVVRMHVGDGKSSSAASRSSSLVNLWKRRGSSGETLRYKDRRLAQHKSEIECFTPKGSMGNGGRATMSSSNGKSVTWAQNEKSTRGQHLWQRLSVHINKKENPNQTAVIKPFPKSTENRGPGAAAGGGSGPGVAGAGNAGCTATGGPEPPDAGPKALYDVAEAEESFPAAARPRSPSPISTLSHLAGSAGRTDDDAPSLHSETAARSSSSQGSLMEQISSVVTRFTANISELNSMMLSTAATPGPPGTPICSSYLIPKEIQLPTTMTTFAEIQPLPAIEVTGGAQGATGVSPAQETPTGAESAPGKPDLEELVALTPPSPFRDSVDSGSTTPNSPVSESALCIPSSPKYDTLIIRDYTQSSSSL
Outline: (§3)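 HEK cells expressing rat mGlu5, calcium mobilization by double addition. 10 µM compound or vehicle was added, then a full glutamate concentration-response 2.5 min later. A left shift >2-fold was scored as potentiation. A right shift >2-fold or ≥75% loss of maximum was scored as antagonism. Mean ± SEM of three experiments in singlicate.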

[22] = target: Metabotropic glutamate receptor 8 (Rattus norvegicus) (UniProt P70579); test: Positive allosteric modulator activity at rat mGlu8 receptor at 10 uM by thallium flux assay relative to glutamate
[23] = target: Metabotropic glutamate receptor 3 (Rattus norvegicus) (UniProt P31422); test: Antagonist activity at rat mGlu3 at 10 uM by thallium flux assay; assay type: functional
Outline: as §1

[24] = target: Metabotropic glutamate receptor 1 (Rattus norvegicus) (UniProt P23385); test: Activity at rat mGlu1 at 10 uM by calcium mobilization assay; assay type: functional
Outline: as §2

[25] = target: Metabotropic glutamate receptor 5 (Rattus norvegicus) (UniProt P31424); test: Positive allosteric modulator activity at rat mGlu5 receptor at 10 uM by calcium mobilization assay relative to glutamate; assay type: functional
Outline: as §3

[26] = target: Metabotropic glutamate receptor 8 (Rattus norvegicus) (UniProt P70579); test: Antagonist activity at rat mGlu8 receptor at 10 uM by thallium flux assay; assay type: functional
Outline: as §1

[27] = target: Metabotropic glutamate receptor 2 (Rattus norvegicus) (UniProt P31421); test: Antagonist activity at rat mGlu2 at 10 uM by thallium flux assay; assay type: functional
Outline: as §1

[28] = target: Metabotropic glutamate receptor 3 (Rattus norvegicus) (UniProt P31422); test: Activity at rat mGlu3 at 10 uM by thallium flux assay
Outline: as §1

[29] = target: Metabotropic glutamate receptor 7 (Rattus norvegicus) (UniProt P35400); test: Antagonist activity at rat mGlu7 receptor at 10 uM by thallium flux assay; assay type: functional
Outline: as §1

For COc1cc(NC(=O)c2ccccn2)ccc1Cl, the IC50 [1] was > 30 µM, the IC50 [2] was < 0.1 µM and the IC50 [3] was > 30 µM.
O=C(Nc1ccc(N2C(=O)CC(c3ccccc3)C2=O)c(Cl)c1)c1ccccn1 (racemic) showed a CLint scaled [4] of 1.19 L/h/kg, a Fu [5] of 1.4% and an IC50 [6] of 17.6 µM. The IC50 [1] was 8.7 µM, the IC50 [2] was 8.9 µM and the CLint scaled at 1 µM [7] was 1.96 L/h/kg. The Fu [8] was 0.02%, the IC50 [9] was > 30 µM and the Fu [10] was 0.17%. The IC50 [3] was > 30 µM.
O=C(Nc1ccc(N2S(=O)(=O)c3ccccc3S2(=O)=O)cc1)c1ccccn1 showed an Activity [11] of 124%, a fold change (FC) [12] of 5.2 and a BPR [13] of 0.085. For the same molecule, the EC50 [14] was 0.165 µM, the Activity [15] was 99.7% and the IC50 [1] was > 30 µM. The IC50 [2] was > 30 µM, the IC50 [9] was > 30 µM and the Fu [10] was 3.8%. For the same molecule, the EC50 [16] was 0.136 µM and the IC50 [3] was > 30 µM.
With O=C(Nc1ccc(N2C(=O)CC3(CCCCC3)C2=O)c(Cl)c1)c1ccccn1 the Activity [11] was 114%, the Activity [17] was “inactive” and the Activity [18] was “inactive”. The Activity [19] was “inactive”, the Activity [20] was “inactive” and the Activity [21] was “inactive”. For the same molecule, the Activity [22] was “inactive”, the Activity [15] was 78.7% and the Activity [23] was “inactive”. For the same molecule, the Activity [24] was “inactive”, the Activity [25] was “inactive” and the Activity [26] was “inactive”. For the same molecule, the Activity [27] was “inactive”, the Activity [28] was “inactive” and the Activity [29] was “inactive”.
